Measured values published in publication PMC10644204 (Pharmacology Research & Perspectives, 2023).

Tests used:
[1] = Plasma pharmacokinetics, part 2 main QTc study; format: in vivo, human; details: human, plasma, oral, 400 mg
Procedure, shortened: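 Moderate-fat meal 30 min before each dose. Plasma sampled predose on Days 1, 5, 6 and 7, and on Day 7 at 0.5–24 h postdose. Test compound assayed by validated UHPLC-MS/MS (3.00–1000 ng mL−1).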

[2] = tested on: healthy participants; format: in vivo, human; details: moxifloxacin 400 mg single dose
[3] = tested on: healthy participants; assay: Safety assessments; format: in vivo, human; details: part 2, Moxifloxacin 400 mg (N = 40)
Procedure, shortened: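 Part 2 healthy participants confined from Day −2 of period 1 to Day 9 of period 4. […] AEs monitored throughout, recording duration, severity, causality and outcome, alongside safety ECGs, laboratory tests, physical examination and vital signs.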

[4] = tested on: QT interval; details: supratherapeutic vs therapeutic doses; cited from earlier work

Question: What does the source list for `COc1c(N2C[C@@H]3CCCN[C@@H]3C2)c(F)cc2c(=O)c(C(=O)O)cn(C3CC3)c12` [Moxifloxacin, moxifloxacin, reference compound]?
Answer: Cmax [1]: 1960 ng/mL; Tmax [1]: 4 h; Observations of ΔQTcF >30 ms [2]: no participants; AE: Abdominal pain [3]: 1 (3) n (%); AE: Acne [3]: 0 n (%); AE: Diarrhea [3]: 0 n (%); AE: Gastrointestinal disorders [3]: 2 (5) n (%); AE: General disorders and administration site conditions [3]: 1 (3) n (%); AE: Immune system disorders [3]: 1 (3) n (%); AE: Infections and infestations [3]: 0 n (%); AE: Maculopapular rash [3]: 0 n (%); AE: Medical device site dermatitis [3]: 0 n (%); AE: Nausea [3]: 0 n (%); AE: Nervous system disorders [3]: 2 (5) n (%); AE: Renal and urinary disorders [3]: 1 (3) n (%); AE: Reproductive system and breast disorders [3]: 0 n (%); AE: Respiratory, thoracic, and mediastinal disorders [3]: 0 n (%); AE: Skin and subcutaneous tissue disorders [3]: 0 n (%); AE: Vessel puncture site pain [3]: 1 (3) n (%); Any AE [3]: 4 (10) n (%); Any drug-related AE [3]: 2 (5) n (%); Drug-related AE: Abdominal pain [3]: 1 (3) n (%); Drug-related AE: Acne [3]: 0 n (%); Drug-related AE: Diarrhea [3]: 0 n (%); Drug-related AE: Fatigue [3]: 0 n (%); Drug-related AE: Gastrointestinal disorders [3]: 1 (3) n (%); Drug-related AE: General disorders and administration site conditions [3]: 0 n (%); Drug-related AE: Maculopapular rash [3]: 0 n (%); Drug-related AE: Nausea [3]: 0 n (%); Drug-related AE: Pruritus [3]: 0 n (%); Drug-related AE: Renal and urinary disorders [3]: 1 (3) n (%); Drug-related AE: Skin and subcutaneous tissue disorders [3]: 0 n (%); Drug-related AE: Urinary hesitation [3]: 1 (3) n (%); Any drug-related AE ([3]; listed as moxifloxacin): 2 n (%)

Question: Which QT prolongation [4] does the source give for `COc1cnc(-n2cnc(C)n2)c2c1c(C(=O)C(=O)N1CCN(C(=O)c3ccccc3)CC1)cn2COP(=O)(O)O` [fostemsavir] here?
Answer: The QT prolongation was “QT prolongation with supratherapeutic doses but not therapeutic doses”.

Question: Which QT prolongation [4] does the source give for `Cc1cc(/C=C/C#N)cc(C)c1Nc1ccnc(Nc2ccc(C#N)cc2)n1` [rilpivirine] here?
Answer: Its QT prolongation is “QT prolongation with supratherapeutic doses but not therapeutic doses”.
